Sampled rows, rich in hits. Any-hit rate of the full collection: about 2.6%.
LMPTP block – blocks human LMPTP phosphatase | P24666 | recombinant LMPTP-A, OMFP fluorogenic substrate, fluorescence intensity | inhibition, % at 20 µM | hit rate 0.22% among 360,000;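 active = compounds that cut the enzyme signal by at least half of the control window in the single-dose screen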;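 note: plate controls were DMSO wells with enzyme plus substrate for no effect and substrate without enzyme for full effect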
Target sequence (P24666 whole entry, looked up): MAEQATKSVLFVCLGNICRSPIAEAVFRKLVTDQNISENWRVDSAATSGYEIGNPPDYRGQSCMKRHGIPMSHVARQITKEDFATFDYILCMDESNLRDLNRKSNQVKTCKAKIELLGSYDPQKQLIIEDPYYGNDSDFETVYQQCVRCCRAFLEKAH
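Assay system: LMPTP-A enzyme. Input: 0.625 nM LMPTP-A final. Probe or stimulus: 400 µM OMFP. Compound dosing: single 20 µM dose. Schedule: 50 min dark incubation at room temperature. Detection: fluorescence intensity of OMFP turnover product. Read-out: percent inhibition versus substrate-only and uninhibited controls. Benchmarks: no-enzyme low control, uninhibited high control.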
rCAG binder – binds r(CAG) RNA repeats; inhibition, % at 3 µM; r(CAG) RNA repeat, TO-PRO-1 dye displacement fluorescence; AID 651821; hit rate 1.3% among 370,000;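 active = inhibition above the plate cutoff, the mean of all test compounds on that plate plus 3 SD, cut at about 35% in these data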;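 note: 0% = DMSO alone and 100% = 100 µM mitoxantrone as full dye displacement; higher means more dye released from RNA so lower well fluorescence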
STEP inh – STEP (human) phosphatase inhibition. inhibition, % at 20 µM. hit rate 0.25% among 360,000. recombinant STEP, OMFP fluorogenic substrate, fluorescence. P54829;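 active = inhibition at 20 µM, scaled per plate between control wells, above about 37%, limit read from the data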;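 note: 0% = DMSO with enzyme and substrate and 100% = substrate only without enzyme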
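Assay system: isolated STEP enzyme / Timing: 20 min at room temperature, dark / Doses: 20 µM, 1% DMSO / Technique: fluorescence intensity, excitation 480 nm, emission 540 nm / Reagent: fluorogenic phosphatase substrate OMFP at 25 µM final / Measure: percent inhibition scaled to no-enzyme and uninhibited-enzyme controls, plate-pattern corrected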
Scp1 inh – blocks human Scp-1 phosphatase activity. AID 493091. Recombinant Scp1, phosphopeptide, malachite green phosphate absorbance. inhibition, % at 20 µM. Q9GZU7. hit rate 0.88% among 340,000;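 active = inhibition above about 50% at 20 µM, limit read from the data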;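 note: plate controls were DMSO wells with enzyme for no effect and wells lacking enzyme for full effect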
Target sequence (Q9GZU7 76-261 limits assumed): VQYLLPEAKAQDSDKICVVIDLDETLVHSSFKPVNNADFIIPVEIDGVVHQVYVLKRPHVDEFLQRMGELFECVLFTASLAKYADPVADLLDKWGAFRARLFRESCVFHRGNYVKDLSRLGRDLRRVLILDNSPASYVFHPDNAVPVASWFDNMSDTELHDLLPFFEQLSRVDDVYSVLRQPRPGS
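Assay system: SCP-1 catalytic fragment, aa 76-261 | Buffer or medium: Tris acetate buffer pH 5.5 with MgCl2 and Tween-20 | Compound: One concentration, 20 µM, with 1.0% DMSO | Also added: Phospho 17-mer peptide substrate | Signal: Absorbance at 630 nm | Incubation: 45 min enzyme reaction at room temperature | Measure: % inhibition of SCP-1 phosphate liberation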
NadD block – inhibitors of Staphylococcus aureus NadD; purified NadD enzyme, colorimetric absorbance read-out; inhibition, % at 20 µM; hit rate 0.78% among 360,000; AID 602399; in the data active = inhibition above about 26%
rCAG binder conf – r(CAG) RNA repeat binding, confirmation; hit rate 70% among 4,300; AID 652065; TO-PRO-1 dye displacement fluorescence; inhibition, % at 3 µM; shares compounds with rCAG binder;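 active = inhibition above a per-plate cutoff, the mean inhibition of sample wells plus 3 SD, cut at about 35% in these data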;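 note: loss of TO-PRO-1 fluorescence as compound displaces dye from 1x1 AA loop RNA; 0% = DMSO only wells and 100% = 100 µM mitoxantrone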
DNA CAG counter – disrupts DNA CAG TO-PRO-1 complex, flagging rCAG hits; shares compounds with rCAG binder; d(CAG) DNA oligo TO-PRO-1 dye displacement, fluorescence; inhibition, % at 3 µM; hit rate 94% among 4,300; AID 652068;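 active = inhibition above its plate's cutoff, the mean test-well inhibition plus 3 SD, cut at about 4.8% in these data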;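 note: 0% = DNA dye mix with DMSO and 100% = 100 µM mitoxantrone; hits displace the dye from DNA and so lower well fluorescence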
Numbers without * were called inactive; . = no result given.

SMILES	LMPTP block	rCAG binder	STEP inh	Scp1 inh	NadD block	rCAG binder conf	DNA CAG counter
O=C(CSc1ccc(-c2nc3ccccc3[nH]2)cn1)Nc1ccc(S(=O)(=O)N2CCCC2)cc1	1.2	16.2	7.9	-3.9	28.9	.	.
CC(C)(C)c1ccc(S(=O)(=O)NC(=O)C2(C)CCN2C(=O)CC2CCCCC2)cc1 (centres undefined)	-0.6	44.1*	-1.9	.	3.2	31.3	5.3*
COc1cc(/C=C2\SC(=S)N(NC(=O)c3ccccc3O)C2=O)ccc1O	2.3	55.3*	-4.5	-22.2	-1.7	33.6	12.7*
Cc1ccc(NC2=Nc3ccccc3N3C2=Nc2c(c(C)nn2-c2ccccc2)C3c2ccc(O)c(O)c2)cc1 (centres undefined)	1.1	57.4*	-2.2	-0.3	61.2*	63.5*	41.6*
O=C(O)CCn1cc(/C=C\C(=O)c2ccc(Cl)cc2)c(-c2cccc(Br)c2)n1	2.9	63.3*	2.8	-27.1	4.6	82.4*	44.7*
COC(=O)c1scc(S(=O)(=O)C(C)C)c1N/N=C(\C#N)C(=O)c1ccc(Cl)cc1	-1.2	51.1*	0.9	-7.9	-4.1	60.7*	22.6*
O=C(CCSc1ccc(Cl)cc1)c1ccco1	2.0	-2.4	3.0	-10.4	-11.7	.	.
Cc1ccc(-c2cc(C(=O)NN=Cc3cc(Br)ccc3O)[nH]n2)cc1C	.	21.1	.	.	.	.	.
Nc1ccc(S(=O)(=O)Nc2nc(-c3ccccc3)cc(-c3ccccc3O)n2)cc1	3.2	57.8*	0.0	.	8.0	53.8*	18.3*
COc1cccc(NC(=O)Nc2nnc(Cc3ccccc3)s2)c1	0.5	41.1*	-2.5	-3.5	-1.2	22.2	14.8*
O=C(c1ccccc1C(=O)N1CCN(c2ccc(F)cc2)CC1)N1CCN(c2ccc(F)cc2)CC1	1.1	-8.5	1.1	4.5	-7.0	.	.
COc1ccc(NS(=O)(=O)c2ccc(Oc3cccc(C(=O)O)c3)cc2)cc1	-0.6	9.8	0.0	-3.2	6.9	.	.
O=C(N/N=C/c1ccc([N+](=O)[O-])s1)c1ccncc1	-0.9	.	3.0	-6.7	1.8	.	.
N#C/C(=N/Nc1ccc(OC(F)(F)F)cc1)C(N)=S	3.5	14.8	0.6	-16.4	0.3	.	.
O=C(CCCOc1ccc(Cl)cc1)Nc1cccc(C(=O)O)c1	-0.2	2.8	-1.0	-4.7	-1.3	.	.
O=C(N/N=C/c1cn(Cc2cccc(F)c2)c2ccccc12)c1cc(O)cc(O)c1	42.5	50.0*	98.1*	76.8*	18.6	52.2*	28.6*
COc1ccc(OCC(=O)Nc2cccc(-c3nc4ccccc4o3)c2)cc1	2.0	4.0	2.1	-10.7	-9.0	.	.
COC(=O)[C@]12C[C@H](CC(=O)NCc3ccc(OC)c(OC)c3)C(=O)N(Cc3cccc4ccccc34)C1=C[C@H](C(C)C)O[C@@H]2C1CC1	.	9.3	.	.	.	.	.
CSc1ccc(C(=S)N2CCCC2)cc1	-2.9	-4.9	9.0	8.9	1.9	.	.
O=C(Nc1ccc(F)cc1)Nc1nnc(Cc2ccccc2)s1	-0.2	42.2*	-1.0	-11.7	-5.3	14.5	15.4*
CCOC(=O)C1=C[C@@H](CC)N(S(=O)(=O)c2ccc(C)cc2)[C@H]1c1ccccc1	3.3	-2.5	4.2	.	-7.6	.	.
CC1(C)CC(=O)C2=C(C1)c1c(ccc3ccccc13)NC2c1cc([N+](=O)[O-])cc([N+](=O)[O-])c1O (centres undefined)	2.5	92.7*	3.5	-2.5	26.6	88.8*	63.8*
CC(COc1ccc(Br)cc1)CN1CCC(C(O)(c2ccccc2)c2ccccc2)CC1 (centres undefined)	.	5.8	.	.	.	.	.
O=C(CCS(=O)(=O)c1ccc(Cl)cc1)Nc1ccccc1Br	0.9	-3.4	2.5	6.2	-3.6	.	.
CN(C)c1cccc(/C=C2\CC3(OC(=O)C4CCCC4)CCCN2C3)c1 (centres undefined)	.	4.4	.	.	.	.	.
SMILES	LMPTP block	rCAG binder	STEP inh	Scp1 inh	NadD block	rCAG binder conf	DNA CAG counter
Cc1ccc(NC2=C/C(=N\S(=O)(=O)c3cccs3)c3ccccc3C2=O)c(C)c1	8.1	.	6.2	-9.0	5.7	.	.
CCCc1cc(=O)[nH]c(SCC(=O)Nc2ccc(C)c(S(=O)(=O)N3CCCCC3)c2)n1	-1.5	42.0*	-0.1	-5.5	-1.0	36.5*	10.2*
O=C(O)/C(=C\c1ccc2ccccc2c1)c1cccc2ccccc12	-1.1	57.8*	0.1	-19.2	2.5	52.3*	17.4*
Cc1ccc(-n2c(C)cc(/C=N/NC(=O)c3ccncc3)c2C)cc1	0.7	2.2	0.6	-6.5	8.4	.	.
C=CC(=O)NCC1OCCc2ccccc21 (centres undefined)	-0.4	-1.9	-1.8	0.7	-6.7	.	.
COc1ccc([C@H]2C(C(=O)O)=C[C@@H](CC3CCCC3)N2S(=O)(=O)c2ccc(C)cc2)cc1OC	-0.4	56.4*	-0.8	-5.0	14.6	52.2*	16.8*
C[C@@H]1COc2cccc(F)c2S(=O)(=O)N1C	.	0.8	.	.	.	.	.
CCOC(=O)c1ccc(N2NC(=O)/C(=C/c3ccc(OC(=O)c4ccco4)c(OC)c3)C2=O)cc1	.	83.8*	.	.	.	90.4*	66.2*
COc1ccc(S(=O)(=O)NC(=O)C2(C)CCN2C(=O)C2(c3ccc(Cl)cc3)CCC2)cc1 (centres undefined)	-0.4	45.8*	-3.0	.	-0.6	35.0*	6.4*
COc1ccc(OC)c(/C=C2\SC(=S)N(C(C(=O)O)c3ccccc3)C2=O)c1 (centres undefined)	2.6	54.6*	8.8	-9.4	4.0	77.3*	44.2*
CCc1nnc(NS(=O)(=O)c2ccc(NC(=O)c3cc(Cl)ccc3Cl)cc2)s1	-1.6	53.5*	1.3	-3.4	3.0	35.8*	11.4*
O=C(O)COc1ccc(NC(=O)c2ccc3c(c2)C(=O)N(Cc2ccccc2)C3=O)cc1	-0.8	47.0*	-1.4	-9.5	-3.8	27.9	6.2*
CCOC(=O)C1=NN(C(=O)Nc2cccc(C(F)(F)F)c2)C2C(=O)N(c3cccc(C(F)(F)F)c3)C(=O)C12 (centres undefined)	-0.4	82.5*	3.8	9.7	7.9	23.2	5.8*
COC(=O)c1cc(-c2cc3ccccc3o2)c(=O)n2c1CCC2	.	3.9	.	.	.	.	.
COc1cc(NS(=O)(=O)c2ccc(N/C=C\C(=O)c3ccc(OC)c(OC)c3)cc2)nc(OC)n1	0.0	34.8*	3.3	-10.3	9.7	45.7*	13.9*
C=CCN=C1NC(c2ccccc2C(F)(F)F)C(C(=O)OC)=C(C)N1Cc1ccccc1C(F)(F)F (centres undefined)	.	0.0	.	.	.	.	.
COc1cc(/C=N/NC(=O)c2ccccc2NS(=O)(=O)c2cccs2)ccc1O	0.1	43.2*	-1.8	9.6	2.5	32.1	9.4*

High-throughput results from PubChem.
